Source: ChEMBL document CHEMBL1135826, “Antimicrobial peptides: synthesis and antibacterial activity of linear and cyclic drosocin and apidaecin 1b analogues” (2002)
≈ marks a conversion by molar mass, not a printed value. Where a SMILES comes first, the peptide text is derived from it. The star is where a group is joined. X2 = CC(=O)N[C@@H]1[C@@H](O)[C@H](O)[C@@H](CO)O[C@@H]1*; βGal = OC[C@H]1O[C@@H](*)[C@H](O)[C@@H](O)[C@H]1O; X1 = OC[C@H]1O[C@H](*)[C@H](O)[C@@H](O)[C@H]1O

Key:
Staphylococcus aureus = assay: Minimum inhibitory concentration (lowest peptide concentration) required to prevent visible bacterial growth after 18 hr of incubation at 37 C in Mueller-Hinton broth against Staphylococcus aureus G; assay type: functional
Outline: (§1)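 Broth microdilution susceptibility test per NCCLS guidelines, in Mueller–Hinton broth with about 1.5–2.0 × 10^5 CFU/mL inoculum. Plates were incubated 18 h at 37 °C. MIC was taken as the lowest peptide concentration with no visible growth. Strains were ATCC strains or clinical isolates; E. coli O18:K1:H7 Bort is an encapsulated isolate from neonatal spinal fluid, and the S. aureus isolate is MRSA.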

Escherichia coli [1] = assay: Minimum inhibitory concentration (lowest peptide concentration) required to prevent visible bacterial growth after 18 hr of incubation at 37 C in Mueller-Hinton broth against Escherichia coli D21; assay type: functional; outline: as §1
Acinetobacter baumannii = assay: Minimum inhibitory concentration (lowest peptide concentration) required to prevent visible bacterial growth after 18 hr of incubation at 37 C in Mueller-Hinton broth against Acinetobacter baumannii 118A; assay type: functional; outline: as §1
Escherichia coli [2] = assay: Minimum inhibitory concentration (lowest peptide concentration) required to prevent visible bacterial growth after 18 hr of incubation at 37 C in Mueller-Hinton broth against Escherichia coli ML-35; assay type: functional; outline: as §1
Salmonella enteritidis [3] = assay: Minimum inhibitory concentration (lowest peptide concentration) required to prevent visible bacterial growth after 18 h of incubation at 37 C in Mueller-Hinton broth against […]; assay type: functional, Salmonella enterica subsp. enterica serovar Enteritidis; conditions: Salmonella enterica; outline: as §1
Salmonella enteritidis [4] = assay: Minimum inhibitory concentration (lowest peptide concentration) required to prevent visible bacterial growth after 18 hr of incubation at 37 C in Mueller-Hinton broth against Salmonella enteritidis D5; conditions: Salmonella enterica
Escherichia coli [5] = assay: Minimum inhibitory concentration (lowest peptide concentration) required to prevent visible bacterial growth after 18 hr of incubation at 37 C in Mueller-Hinton broth against Escherichia coli D22; assay type: functional; outline: as §1
Escherichia coli [6] = assay: Minimum inhibitory concentration (lowest peptide concentration) required to prevent visible bacterial growth after 18 hr of incubation at 37 C in Mueller-Hinton broth against Escherichia coli ATCC 25922; assay type: functional; conditions: ATCC 25922, 18 h; outline: as §1
Escherichia coli [7] = assay: Minimum inhibitory concentration (lowest peptide concentration) required to prevent visible bacterial growth after 18 hr of incubation at 37 C in Mueller-Hinton broth against Escherichia coli O18:K1:H7; assay type: functional; outline: as §1
Pseudomonas aeruginosa = assay: Minimum inhibitory concentration (lowest peptide concentration) required to prevent visible bacterial growth after 18 hr of incubation at 37 C in Mueller-Hinton broth against Pseudomonas aeruginosa ATCC 27853; assay type: functional; conditions: ATCC 27853, 18 h; outline: as §1
Klebsiella pneumoniae [8] = assay: Minimum inhibitory concentration (lowest peptide concentration) required to prevent visible bacterial growth after 18 hr of incubation at 37 C in Mueller-Hinton broth against Klebsiella pneumoniae 79; assay type: functional; outline: as §1
Salmonella typhimurium = assay: Minimum inhibitory concentration (lowest peptide concentration) required to prevent visible bacterial growth after 18 hr of incubation at 37 C in Mueller-Hinton broth against Salmonella Typhimurium ATCC 14028; assay type: functional, Salmonella enterica subsp. enterica serovar Typhimurium; conditions: Salmonella enterica; outline: as §1
[9] = tested on: Staphylococcus epidermidis; assay: Minimum inhibitory concentration (lowest peptide concentration) required to prevent visible bacterial growth after 18 hr of incubation at 37 C in Mueller-Hinton broth against Staphylococcus epidermidis 4; assay type: functional; outline: as §1
Klebsiella pneumoniae [10] = assay: Minimum inhibitory concentration (lowest peptide concentration) required to prevent visible bacterial growth after 18 hr of incubation at 37 C in Mueller-Hinton broth against Klebsiella pneumoniae 22; assay type: functional; outline: as §1

Row | MIC (Staphylococcus aureus) [µM] | MIC (Escherichia coli [1]) [µM] | MIC (Acinetobacter baumannii) [µM] | MIC (Escherichia coli [2]) [µM] | MIC (Salmonella enteritidis [3]) [µM] | MIC (Salmonella enteritidis [4]) [µM] | MIC (Escherichia coli [5]) [µM] | MIC (Escherichia coli [6]) [µM] | MIC (Escherichia coli [7]) [µM] | MIC (Pseudomonas aeruginosa) [µM] | MIC (Klebsiella pneumoniae [8]) [µM] | MIC (Salmonella typhimurium) [µM] | MIC [9] [µM] | MIC (Klebsiella pneumoniae [10]) [µM] | Compound
1 | > 64 | > 64 | > 128 | 2 (≈ 4.72 µg/mL) | 4 (≈ 9.44 µg/mL) | 2 (≈ 4.72 µg/mL) | 2 (≈ 4.72 µg/mL) | 2 (≈ 4.72 µg/mL) | 2 (≈ 4.72 µg/mL) | > 128 | 32 (≈ 75.5 µg/mL) | 8 (≈ 18.9 µg/mL) | > 64 | 32 (≈ 75.5 µg/mL) | CC[C@H](C)[C@H](NC(=O)[C@@H]1CCCN1C(=O)[C@H](CCCN=C(N)N)NC(=O)[C@@H]1CCCN1C(=O)[C@H](Cc1c[nH]cn1)NC(=O)[C@H](CO)NC(=O)[C@@H](NC(=O)[C@@H]1CCCN1C(=O)[C@H](CCCN=C(N)N)NC(=O)[C@@H]1CCCN1C(=O)[C@H](CO)NC(=O)[C@H](Cc1ccc(O)cc1)NC(=O)[C@@H]1CCCN1C(=O)[C@H](CCCN=C(N)N)NC(=O)[C@@H]1CCCN1C(=O)[C@H](CCCCN)NC(=O)CN)[C@@H](C)O[C@H]1O[C@H](CO)[C@H](O)[C@H](O)[C@H]1O)C(=O)N[C@@H](CCCN=C(N)N)C(=O)N[C@H](C(=O)O)C(C)C (H-GKPRPYSPRPT(X1)SHPRPIRV-OH)
2 | > 64 | > 64 | > 128 | 64 (≈ 134 µg/mL) | > 64 | > 64 | 64 (≈ 134 µg/mL) | > 64 | 32 (≈ 66.9 µg/mL) | > 128 | > 64 | > 64 | > 64 | > 64 | CC[C@H](C)[C@@H]1NC(=O)[C@H](Cc2ccc(O)cc2)NC(=O)[C@H](C(C)C)NC(=O)[C@@H]2CCCN2C(=O)[C@H](CCCN=C(N)N)NC(=O)[C@H](CC(N)=O)NC(=O)[C@H](CC(N)=O)NC(=O)CNC(=O)[C@H](CC(C)C)NC(=O)[C@H](CCCN=C(N)N)NC(=O)[C@@H]2CCCN2C(=O)[C@H](Cc2c[nH]cn2)NC(=O)[C@@H]2CCCN2C(=O)[C@@H]2CCCN2C(=O)[C@H](CCCN=C(N)N)NC(=O)[C@@H]2CCCN2C(=O)[C@H](CCC(N)=O)NC(=O)[C@@H]2CCCN2C1=O (HELM PEPTIDE1{G.N.N.R.P.V.Y.I.P.Q.P.R.P.P.H.P.R.L}$PEPTIDE1,PEPTIDE1,1:R1-18:R2$$$V2.0)
3 | > 64 | 8 (≈ 19.2 µg/mL) | > 128 | 1 (≈ 2.4 µg/mL) | 2 (≈ 4.8 µg/mL) | 1 (≈ 2.4 µg/mL) | 1 (≈ 2.4 µg/mL) | 1 (≈ 2.4 µg/mL) | 1 (≈ 2.4 µg/mL) | > 128 | 8 (≈ 19.2 µg/mL) | 2 (≈ 4.8 µg/mL) | > 64 | 4 (≈ 9.61 µg/mL) | CC[C@H](C)[C@H](NC(=O)[C@@H]1CCCN1C(=O)[C@H](CCCN=C(N)N)NC(=O)[C@@H]1CCCN1C(=O)[C@H](Cc1c[nH]cn1)NC(=O)[C@H](CO)NC(=O)[C@@H](NC(=O)[C@@H]1CCCN1C(=O)[C@H](CCCN=C(N)N)NC(=O)[C@@H]1CCCN1C(=O)[C@H](CO)NC(=O)[C@H](Cc1ccc(O)cc1)NC(=O)[C@@H]1CCCN1C(=O)[C@H](CCCN=C(N)N)NC(=O)[C@@H]1CCCN1C(=O)[C@H](CCCCN)NC(=O)CN)[C@@H](C)O[C@H]1O[C@H](CO)[C@@H](O)[C@H](O)[C@H]1NC(C)=O)C(=O)N[C@@H](CCCN=C(N)N)C(=O)N[C@H](C(=O)O)C(C)C (H-GKPRPYSPRPT(X2)SHPRPIRV-OH)
4 | > 64 | > 64 | > 128 | 4 (≈ 8.43 µg/mL) | 4 (≈ 8.43 µg/mL) | 4 (≈ 8.43 µg/mL) | 4 (≈ 8.43 µg/mL) | 4 (≈ 8.43 µg/mL) | 4 (≈ 8.43 µg/mL) | > 128 | 32 (≈ 67.5 µg/mL) | 8 (≈ 16.9 µg/mL) | > 64 | 32 (≈ 67.5 µg/mL) | CC[C@H](C)[C@H](NC(=O)[C@H](Cc1ccc(O)cc1)NC(=O)[C@@H](NC(=O)[C@@H]1CCCN1C(=O)[C@H](CCCNC(=N)N)NC(=O)[C@H](CC(N)=O)NC(=O)[C@H](CC(N)=O)NC(=O)CN)C(C)C)C(=O)N1CCC[C@H]1C(=O)N[C@@H](CCC(N)=O)C(=O)N1CCC[C@H]1C(=O)N[C@@H](CCCNC(=N)N)C(=O)N1CCC[C@H]1C(=O)N1CCC[C@H]1C(=O)N[C@@H](Cc1cnc[nH]1)C(=O)N1CCC[C@H]1C(=O)N[C@@H](CCCNC(=N)N)C(=O)N[C@@H](CC(C)C)C(=O)O [APIDAECIN]

Second part, the compound before the results:

Row | Compound | MIC (Staphylococcus aureus) [µM] | MIC (Escherichia coli [1]) [µM] | MIC (Acinetobacter baumannii) [µM] | MIC (Escherichia coli [2]) [µM] | MIC (Salmonella enteritidis [3]) [µM] | MIC (Salmonella enteritidis [4]) [µM] | MIC (Escherichia coli [5]) [µM] | MIC (Escherichia coli [6]) [µM] | MIC (Escherichia coli [7]) [µM] | MIC (Pseudomonas aeruginosa) [µM] | MIC (Klebsiella pneumoniae [8]) [µM] | MIC (Salmonella typhimurium) [µM] | MIC [9] [µM] | MIC (Klebsiella pneumoniae [10]) [µM]
5 | CC[C@H](C)[C@H](NC(=O)[C@@H]1CCCN1C(=O)[C@H](CCCN=C(N)N)NC(=O)[C@@H]1CCCN1C(=O)[C@H](Cc1c[nH]cn1)NC(=O)[C@@H]1CSSC[C@H](NC(=O)[C@H](Cc2ccc(O)cc2)NC(=O)[C@@H]2CCCN2C(=O)[C@H](CCCN=C(N)N)NC(=O)[C@@H]2CCCN2C(=O)[C@H](CCCCN)NC(=O)CN)C(=O)N2CCC[C@H]2C(=O)N[C@@H](CCCN=C(N)N)C(=O)N2CCC[C@H]2C(=O)N[C@@H]([C@@H](C)O)C(=O)N1)C(=O)N[C@@H](CCCN=C(N)N)C(=O)N[C@H](C(=O)O)C(C)C (HELM PEPTIDE1{G.K.P.R.P.Y.C.P.R.P.T.C.H.P.R.P.I.R.V}$PEPTIDE1,PEPTIDE1,7:R3-12:R3$$$V2.0) | > 64 | > 64 | > 64 | > 64 | > 64 | > 64 | > 64 | > 64 | > 64 | > 64 | > 64 | > 64 | > 64 | > 64
6 | CC[C@H](C)[C@@H]1NC(=O)[C@@H]2CCCN2C(=O)[C@H](CCCN=C(N)N)NC(=O)[C@@H]2CCCN2C(=O)[C@H](Cc2c[nH]cn2)NC(=O)[C@H](CO)NC(=O)[C@H]([C@@H](C)O)NC(=O)[C@@H]2CCCN2C(=O)[C@H](CCCN=C(N)N)NC(=O)[C@@H]2CCCN2C(=O)[C@H](CO)NC(=O)[C@H](Cc2ccc(O)cc2)NC(=O)[C@@H]2CCCN2C(=O)[C@H](CCCN=C(N)N)NC(=O)[C@@H]2CCCN2C(=O)[C@H](CCCCN)NC(=O)CNC(=O)[C@H](C(C)C)NC(=O)[C@H](CCCN=C(N)N)NC1=O (HELM PEPTIDE1{G.K.P.R.P.Y.S.P.R.P.T.S.H.P.R.P.I.R.V}$PEPTIDE1,PEPTIDE1,1:R1-19:R2$$$V2.0) | > 64 | > 64 | > 64 | > 128 | > 128 | > 128 | 64 (≈ 140 µg/mL) | > 128 | > 128 | > 128 | > 128 | > 128 | > 64 | > 128
7 | H-GKPRPYSPRPTSHPRPIRV-OH [DROSOCIN] | > 64 | > 128 | > 128 | 2 | 8 | 16 | > 64 | 4 | 8 | > 128 | 64 | 32 | > 64 | 128
8 | CC[C@H](C)[C@H](NC(=O)[C@@H]1CCCN1C(=O)[C@H](CCCN=C(N)N)NC(=O)[C@@H]1CCCN1C(=O)[C@H](Cc1c[nH]cn1)NC(=O)[C@H](CO)NC(=O)[C@@H](NC(=O)[C@@H]1CCCN1C(=O)[C@H](CCCN=C(N)N)NC(=O)[C@@H]1CCCN1C(=O)[C@H](CO)NC(=O)[C@H](Cc1ccc(O)cc1)NC(=O)[C@@H]1CCCN1C(=O)[C@H](CCCN=C(N)N)NC(=O)[C@@H]1CCCN1C(=O)[C@H](CCCCN)NC(=O)CN)[C@@H](C)O[C@@H]1O[C@H](CO)[C@H](O)[C@H](O)[C@H]1O)C(=O)N[C@@H](CCCN=C(N)N)C(=O)N[C@H](C(=O)O)C(C)C (H-GKPRPYSPRPT(βGal)SHPRPIRV-OH) | > 64 | > 64 | > 128 | 1 (≈ 2.36 µg/mL) | 4 (≈ 9.44 µg/mL) | 4 (≈ 9.44 µg/mL) | 2 (≈ 4.72 µg/mL) | 4 (≈ 9.44 µg/mL) | 2 (≈ 4.72 µg/mL) | > 128 | 8 (≈ 18.9 µg/mL) | 8 (≈ 18.9 µg/mL) | > 64 | 16 (≈ 37.8 µg/mL)
